Source: PubChem BioAssay (several laboratories)
An excerpt weighted towards active compounds, which were near 2.3% of everything screened.
JNK3 blocker = inhibitors of human JNK3 kinase; P53779; purified JNK3 kinase activity, HTS; inhibition, % at 8 µM; actives 0.61% (n = 60,000); AID 746; in the data active = inhibition above about 17%
MT1-MMP txn act = MT1-MMP promoter transcription activation; activation factor at 10 µM; AID 750; actives 0.16% (n = 86,000); HT1080 MT1-MMP promoter luciferase reporter, luminescence, overnight; stronger effect = higher value;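 active = activation factor of at least 2 for MT1-MMP transcription at 10 µM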
RORa activator = activates the human nuclear receptor RORA; CHO-K1 Gal4-RORA LBD luciferase reporter, luminescence; percent increase over mock-subtracted basal signal; activation, % at 10 µM; actives 1.5% (n = 65,000); P35398;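 active = activation above the mean of all tested compounds plus 3 SD, cut at about 49% in these data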
SF1 activator = activators of human nuclear receptor SF-1 | Q13285 | CHO-K1 Gal4-SF-1 LBD luciferase reporter; % increase over DMSO SF-1-specific signal | activation, % at 10 µM | actives 1.9% (n = 65,000);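 active = activation above the mean activation of all tested compounds plus 3 SD, cut at about 50% in these data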
Target sequence (Q13285 whole entry, looked up, the tested form may be a part): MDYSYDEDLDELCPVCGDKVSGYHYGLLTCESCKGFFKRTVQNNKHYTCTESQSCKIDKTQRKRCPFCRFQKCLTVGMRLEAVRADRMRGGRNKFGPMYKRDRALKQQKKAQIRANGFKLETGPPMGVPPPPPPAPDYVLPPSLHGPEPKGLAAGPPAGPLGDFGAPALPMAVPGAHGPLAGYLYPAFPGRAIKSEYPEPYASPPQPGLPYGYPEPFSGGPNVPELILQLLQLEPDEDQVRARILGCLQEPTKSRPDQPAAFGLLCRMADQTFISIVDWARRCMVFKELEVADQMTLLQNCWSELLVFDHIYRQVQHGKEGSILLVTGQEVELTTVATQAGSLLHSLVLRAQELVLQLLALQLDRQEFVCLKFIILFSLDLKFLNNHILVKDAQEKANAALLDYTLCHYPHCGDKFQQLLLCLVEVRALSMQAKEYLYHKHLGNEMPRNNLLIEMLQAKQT
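Assay system – CHO-K1 cells with Gal4–hSF-1 LBD chimera plus Gal4-driven luciferase · Quantity – 4,000 cells per well · Times – compound added 1 h post-seeding, 20 h exposure at 37 °C, 5% CO2 · Measured by – luciferase light emission · Benchmarks – DMSO and mock-transfected background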
Hits are given with their value; 0 = inactive; - = no result shown.

SMILES	JNK3 blocker	MT1-MMP txn act	RORa activator	SF1 activator
O=C(NCCCN1CCOCC1)c1cccs1	0	0	0	0
O=C(CCn1cnc2ccccc2c1=O)Nc1ccc(S(=O)(=O)N2CCCC2)cc1	26.6	0	0	0
COc1ccc(C(C)=O)cc1COC(=O)c1cccc(N(C)C)c1	0	0	0	0
c1coc(-c2nn3c(-c4ccco4)nnc3s2)c1	0	0	0	0
CCCCC(=O)Nc1nnc(C)s1	0	0	0	0
CCC1Oc2ccc(C)cc2N(CC(=O)N(Cc2ccc(C)o2)C2CCCC2)C1=O (stereo not drawn)	-	0	-	-
O=C(Nc1ccc(Cl)cc1)c1ccc2c(c1)OCO2	0	0	0	0
O=C(CCS(=O)(=O)c1cccs1)N1CCCC1	-	0	0	0
O=C(NCc1cccs1)c1cc(-c2cccs2)on1	0	0	83	53
COC(=O)c1c(NC(=O)C2CCCO2)sc2c1CCC2 (stereo not drawn)	-	0	-	-
O=C(NNC(=O)c1ccccc1Br)c1ccc(SCC2CCCO2)c([N+](=O)[O-])c1 (stereo not drawn)	-	0	-	-
COCCn1c(C2CCCCC2)nc2sc3ccccc3c(=O)c2c1=O	0	0	0	0
COc1ccc2nc(NCc3ccccc3)[nH]c2c1	0	0	52	0
N#Cc1c(/N=C/c2ccc(Br)s2)sc2c1CCC2	-	2	-	-
Cc1ccccc1OCCN1C(=O)NC2(CCc3ccccc32)C1=O (stereo not drawn)	0	0	0	0
COc1ccccc1-c1nn2c(-c3ccco3)nnc2s1	0	0	0	59
Cc1nn(-c2ccc(F)cc2)c(Cl)c1/C=C(\CC(=O)O)c1nc2ccccc2s1	-	0	-	-
Cc1ccccc1S(=O)(=O)Cc1ccc(C(=O)NCc2cccnc2)o1	0	0	0	0
CCCCCCCCS(=O)c1sc2nc(C)cc(C)c2c1N (stereo not drawn)	-	0	-	-
N#Cc1c(/N=C/N2CCOCC2)sc2c1CCCCC2	0	0	91	83
Cc1ccc(NC(=O)CCn2cnc3ccccc3c2=O)cc1Cl	0	0	0	0
COc1ccc(OC)c(C(C)NC(=O)c2ccco2)c1 (stereo not drawn)	0	0	0	0
O=C(CCNS(=O)(=O)c1cccs1)N1CCCCCC1	0	0	0	60
O=C(Nc1ccc(-c2nc3cccnc3s2)cc1)c1ccco1	22.7	0	0	0
O=c1oc2c3c4c(cc2cc1-c1nc2ccccc2[nH]1)CCCN4CCC3	0	0	52	0
SMILES	JNK3 blocker	MT1-MMP txn act	RORa activator	SF1 activator
Cc1ccc(C2C(C(=O)c3sc(-c4ccccc4)nc3C)=C(O)C(=O)N2CCN(C)C)o1 (stereo not drawn)	0	0	0	0
CCC/C=C(\CCC)C(NS(=O)(=O)c1ccc(C(F)(F)F)cc1)c1ccc(C(=O)OC)cc1 (stereo not drawn)	-	0	-	-
COc1ccc(CNC(=O)c2noc3c2CCCCC3)cc1	0	0	0	0
COc1ccc(C(CC(=O)Nc2nccs2)n2cccc2)cc1 (stereo not drawn)	0	0	0	55
C=CCSc1n[nH]c(-c2ccc(OCCC)cc2)n1	0	0	62.1	54.9
CCCn1c(C)cc(C(=O)CN2C(=O)c3ccccc3C2=O)c1C	0	0	54.8	65.1
O=C(Nc1ccc2c(c1)OCO2)c1c(Cl)nc2sccn12	-	0	0	66.1
O=C(Nc1ccc(F)c(F)c1)c1ccc2c(c1)OCO2	0	0	0	66.2
O=C(Nc1ccc2c(c1)OCO2)c1cccc(Cl)c1	0	0	0	67.0
COC(=O)c1ccc(C(NC(=O)OCc2ccccc2)/C(C)=C/[C@@H](C)C(=O)N[C@@H](CO)Cc2ccccc2)cc1 (stereo partly drawn)	-	0	-	-
CCCOc1ccc(-c2nc(=S)[nH][nH]2)cc1	-	0	-	-
CCN(CC)S(=O)(=O)c1cccc(-c2nc3n(n2)Cc2ccccc2-3)c1	0	0	0	61
COCCn1c(COC)nc2ccccc21	0	0	0	0
NC(=O)c1c(NC(=O)C2CCCO2)sc2c1CCC2 (stereo not drawn)	31.1	0	0	0
c1ccc(-n2ncc3c(NCC4CCCO4)ncnc32)cc1 (stereo not drawn)	0	0	57	81
CCCCNC(=O)C1CCN(Cc2ccc(OCc3ccccc3)cc2)CC1	-	2	-	-
CN(c1ccccc1)c1nc2ccsc2c(=O)s1	-	0	0	50
COc1ccccc1-c1ccc(NC2CCCCC2)nn1	0	0	0	80.5
Cc1nn(-c2nc3ccccc3s2)c(C)c1Oc1ccccc1O	0	0	66	58
O=C1NC(c2ccc3c(c2)OCO3)Oc2ccccc21 (stereo not drawn)	0	0	0	0
O=C(Nc1ccc(-c2nc3ncccc3o2)cc1)c1ccc(Br)o1	0	0	0	0
COc1ccc2nc3c(cc2c1)Cc1ccccc1-3	-	0	-	-
Fc1ccc(-c2nnc(-c3ccc(Cl)cc3)o2)cc1	0	0	56	0
CCn1cc(CNC(=O)CCSc2nc(-c3ccco3)cc(C(F)(F)F)n2)cn1	-	0	-	-
O=c1oc2c(CN3CCCCC3)c(O)ccc2cc1-c1nc2ccccc2[nH]1	0	0	0	0
SMILES	JNK3 blocker	MT1-MMP txn act	RORa activator	SF1 activator
CCc1ccccc1Nc1ccc(C(=O)O)cc1N	0	0	0	60
c1ccc(CCn2nnnc2CN2CCCc3ccccc32)cc1	0	0	50.6	0
Cc1ccc(N=Cc2nc(-c3ccco3)oc2O)cc1	0	0	0	104.0
Cc1ccc2nc(NCc3ccccc3)[nH]c2c1	0	0	0	68
O=C(Nc1cccc(-c2nc3cccnc3s2)c1)c1ccco1	0	0	0	0
CCOC(=O)C1=C(C)N(CCCC(=O)O)C(=O)NC1c1ccccc1OC(=O)c1cccc(I)c1 (stereo not drawn)	-	0	-	-
CC(=O)Nc1ccc(S(=O)(=O)N2CCC(n3cnc4cc(F)ccc43)CC2)cc1	23.4	0	0	0
COc1ccc(-c2nc(-c3ccc(Br)o3)no2)cc1OC	0	0	60	87
O=C(Nc1ccc(-c2nc3ncccc3o2)cc1)c1ccco1	0	0	0	63.3
O=C(Nc1ccccc1C(=O)O)c1ccc2ccccc2n1	0	0	0	80
COc1ccc(CCn2c(C)cc(C(=O)CSc3nnnn3-c3ccccc3)c2C)cc1	-	0	-	-
CCOC(=O)c1sc2nc3c(cc2c1N)COC(C)(C)C3	0	0	0	53
Cc1ccccc1Nc1nc(N)nc(CSc2nc3ccccc3c(=O)n2C)n1	-	0	-	-
C#CCn1c(=NC(=O)CSCC(=O)N2CCOCC2)sc2ccccc21	-	0	0	0
C=CCSc1n[nH]c(-c2ccc(OCCCC)cc2)n1	0	0	0	67.9
Clc1ccc(-n2ncc3c(NCC4CCCO4)ncnc32)cc1 (stereo not drawn)	0	0	96	122
c1ccc(CNc2nc3ccccc3[nH]2)cc1	-	0	0	0
Cc1ccccc1NC(=O)c1ccc(NC(=O)c2ccco2)cc1	0	0	0	0
CC1=CC(C)=Nc2ccccc2N1	-	0	-	-
CCC(C)(C)n1nnnc1C(c1cccnc1)N1CCN(c2cccc(C(F)(F)F)c2)CC1 (stereo not drawn)	-	0	-	-
